Consider 16 compounds from ChEMBL document CHEMBL1128292, “Discovery of a novel series of orally active non-peptide endothelin-A (ETA) receptor-selective antagonists” (J Med Chem, 1995).

Assay [1] deals with T1, Endothelin receptor type B (Rattus norvegicus, UniProt P21451).
T1 sequence (P21451 whole entry): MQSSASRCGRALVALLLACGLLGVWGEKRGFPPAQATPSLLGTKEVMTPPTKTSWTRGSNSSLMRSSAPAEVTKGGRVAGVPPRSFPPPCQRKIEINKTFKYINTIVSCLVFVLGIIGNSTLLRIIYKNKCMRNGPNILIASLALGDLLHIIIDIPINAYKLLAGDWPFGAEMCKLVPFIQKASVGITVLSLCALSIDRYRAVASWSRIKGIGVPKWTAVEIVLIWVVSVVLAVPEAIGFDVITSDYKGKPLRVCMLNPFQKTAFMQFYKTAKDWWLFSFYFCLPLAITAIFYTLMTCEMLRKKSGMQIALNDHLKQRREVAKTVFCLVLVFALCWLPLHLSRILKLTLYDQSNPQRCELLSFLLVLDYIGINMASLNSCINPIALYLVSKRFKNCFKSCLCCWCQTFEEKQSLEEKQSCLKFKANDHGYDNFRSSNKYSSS
Put plainly: Tested for antagonistic activity against Endothelin B receptor in the rat cerebellum. The class given is functional, tissue-based.

In assay [2] the target is T2, Endothelin receptor type B (Homo sapiens, UniProt P24530).
T2 sequence (P24530 whole entry): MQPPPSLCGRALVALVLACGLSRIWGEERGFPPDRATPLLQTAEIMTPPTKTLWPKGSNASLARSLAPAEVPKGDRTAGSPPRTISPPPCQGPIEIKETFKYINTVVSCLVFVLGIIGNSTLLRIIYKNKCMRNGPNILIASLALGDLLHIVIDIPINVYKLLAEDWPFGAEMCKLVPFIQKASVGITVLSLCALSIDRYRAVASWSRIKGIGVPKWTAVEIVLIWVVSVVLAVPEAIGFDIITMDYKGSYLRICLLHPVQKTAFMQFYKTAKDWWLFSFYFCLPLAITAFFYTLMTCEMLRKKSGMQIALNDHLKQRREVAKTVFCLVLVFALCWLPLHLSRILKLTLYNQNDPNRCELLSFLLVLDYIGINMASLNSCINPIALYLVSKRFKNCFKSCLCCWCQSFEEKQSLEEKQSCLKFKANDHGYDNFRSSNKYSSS
Put plainly: Tested for antagonistic activity against Endothelin B receptor in the humans (CHO expressed). The class given is functional. In short, it runs like this: (§1)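 Membranes from cultured CHO-K1 cells expressing cloned human ETB receptor, incubated with [125I]ET-3 alone or with increasing unlabelled ligand concentrations, 37 °C, 2 h. Filtration separated bound from free ligand; gamma counting. Nonspecific binding measured with 100 nM unlabelled ET-3. One-site nonlinear least-squares fit of specific binding. IC50 from single competition experiments, triplicate points.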

The target of a further assay is T3, Endothelin-1 receptor (Homo sapiens, UniProt P25101).
T3 sequence (P25101 whole entry): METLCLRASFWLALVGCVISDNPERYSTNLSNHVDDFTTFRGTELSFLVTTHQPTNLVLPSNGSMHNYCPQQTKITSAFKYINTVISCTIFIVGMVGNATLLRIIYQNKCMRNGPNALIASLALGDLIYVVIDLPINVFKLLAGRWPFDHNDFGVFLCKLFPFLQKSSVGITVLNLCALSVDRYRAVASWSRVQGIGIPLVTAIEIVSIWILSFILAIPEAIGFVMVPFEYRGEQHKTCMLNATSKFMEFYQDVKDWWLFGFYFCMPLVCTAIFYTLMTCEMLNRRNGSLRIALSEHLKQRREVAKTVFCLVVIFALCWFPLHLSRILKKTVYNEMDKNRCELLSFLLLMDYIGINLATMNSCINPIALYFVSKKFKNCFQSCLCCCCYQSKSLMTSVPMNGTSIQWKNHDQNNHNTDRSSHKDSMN
Put plainly: Antagonistic activity against human Endothelin A receptor expressed in LtK. The class given is functional.

The target of assay [3] is T2, Endothelin receptor type B. Put plainly: Tested for antagonistic activity against Endothelin B receptor in human (CHO expressed). The class given is functional. In outline: as §1

Turning to `COc1ccc(C2(O)OC(=O)C(c3ccc4c(c3)OCO4)=C2Cc2ccc(C)cc2)cc1` (stereo unspecified), the IC50 (as a rule, the concentration needed to halve the response being measured) in assay [1] turned out to be 4.5 µM; in assay [2], 390 nM; against Endothelin-1 receptor it was 51 nM.

As to `COc1ccc(C2(O)OC(=O)C(c3ccc4c(c3)OCO4)=C2Cc2ccccc2)cc1C` (stereo unspecified), the IC50 was determined as 1750 nM in assay [2] and 12 nM on Endothelin-1 receptor.

Take `COc1ccc(CC2=C(c3ccc(Cl)cc3)C(=O)OC2(O)c2ccc(OC)cc2)cc1` (stereo unspecified): the IC50 in assay [2] is > 2500 nM.

`COc1ccc(C2(O)OC(=O)C(c3ccc4c(c3)OCO4)=C2Cc2ccc(Cl)cc2)cc1` (stereo unspecified): the half-maximal inhibitory concentration (IC50) in assay [2] is > 2500 nM.

As for `COc1ccc(CC2=C(c3ccccc3)C(=O)OC2(O)c2ccc(OC)cc2)cc1` (stereo unspecified), the IC50 in assay [2] was > 2500 nM.

Turning to `COc1ccc(C2(O)OC(=O)C(c3ccc4c(c3)OCO4)=C2Cc2ccc(OC)c(C)c2)cc1` (stereo unspecified), the IC50 in assay [2] came out at 1140 nM; against Endothelin-1 receptor, 2.4 nM.

`COc1ccc(CC2=C(c3ccc(C)cc3)C(=O)OC2(O)c2ccc(OC)cc2)cc1` (stereo unspecified): in assay [2], the IC50 is > 2700 nM.

Consider `COc1ccc(CC2=C(c3ccc(Cl)c(Cl)c3)C(=O)OC2(O)c2ccc(OC)cc2)cc1` (stereo unspecified), for which the half-maximal inhibitory concentration (IC50) was > 2500 nM in assay [2] and 170 nM at Endothelin-1 receptor.

Compound `COc1ccc(CC2=C(c3ccc4c(c3)OCO4)C(=O)OC2(O)c2ccc(OC)cc2)cc1` (stereo unspecified) yielded an IC50 in assay [2] of 1550 nM.

For the compound `O=C1OC(O)(c2ccccc2)C(Cc2ccccc2)=C1c1ccc2c(c1)OCO2` (stereo unspecified), the figures for the IC50 in assay [1] and in assay [3] were 22 µM and 30 µM, respectively.

As for `COc1ccc(CC2=C(c3ccc(OC)cc3)C(=O)OC2(O)c2ccc(OC)cc2)cc1` (stereo unspecified), in assay [2], the IC50 was > 2500 nM.

As for `O=C1OC(O)(c2ccc(Cl)cc2)C(Cc2ccccc2)=C1c1ccc2c(c1)OCO2` (stereo unspecified), the IC50 stood at 5.2 µM in assay [1] and 27000 nM in assay [2].

Turning to `Cc1ccc(C2(O)OC(=O)C(c3ccc4c(c3)OCO4)=C2Cc2ccccc2)cc1` (stereo unspecified), the half-maximal inhibitory concentration (IC50) in assay [1] was 4.5 µM; in assay [3] it was > 25 µM.

Take `O=C1OC(O)(c2ccc(Cl)c(Cl)c2)C(Cc2ccccc2)=C1c1ccc2c(c1)OCO2` (stereo unspecified): the IC50 in assay [2] was > 25000 nM.

On to `COc1ccc(C2(O)OC(=O)C(c3ccc4c(c3)OCO4)=C2Cc2ccccc2)cc1` (stereo unspecified) [PD-155080], for which the figures for the concentration for half-maximal inhibition (IC50) in assay [1] and in assay [3] were 0.5 µM and 4.55 µM, respectively.

Regarding `COc1ccc(C(=O)/C(Cc2cc(OC)c(OC)c(OC)c2)=C(\C(=O)O)c2ccc3c(c2)OCO3)cc1` [PD-156707 SODIUM], the IC50 in assay [2] amounted to 417 nM; against Endothelin-1 receptor, 0.31 nM.
